Measured values published in ChEMBL document CHEMBL1121619, “Demethyl analogues of psychoactive methoxyphenalkylamines: synthesis and serotonin receptor affinities” (J Med Chem, 1980).

Experiments:
[1] = molecular target: T1, 5-hydroxytryptamine receptor 2B (Rattus norvegicus, UniProt P30994); test: Antagonistic against 5-hydroxytryptamine 2B receptor; format: functional; details: read-out: pA2 (converted)
[2] = molecular target: T1, 5-hydroxytryptamine receptor 2B; test: Antagonistic activity against 5-hydroxytryptamine 2B receptor obtained from rat stomach fundus preparation; format: functional, tissue-based; details: read-out: pA2 (converted)
Rattus norvegicus [3] = test: Compound was tested for its activity for maximal correct- drug lever responding at doses 5 mg/Kg in rat; Range 0-8%; format: functional
Outline: (§1)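 Rats were trained in a two-lever drug discrimination procedure to tell 5-methoxy-N,N-dimethyltryptamine hydrogen oxalate (1.5 mg/kg) from saline. Each challenge dose was given to three to six rats, and the percentage of drug-lever responding was recorded.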

Rattus norvegicus [4] = test: Compound was tested for its activity for maximal correct- drug lever responding at doses 3 mg/Kg in rat; Range 0-8%; format: functional; outline: as §1
Rattus norvegicus [5] = test: Compound was tested for its activity for maximal correct- drug lever responding at doses 2 mg/Kg in rat; Range 0-8%; format: functional; outline: as §1
[6] = molecular target: Serotonin (5-HT) receptor; test: (§2) Antagonistic activity of corresponding methoxy compound against serotonin 5-HT receptor; format: functional
[7] = molecular target: T1, 5-hydroxytryptamine receptor 2B; test: as §2; format: functional; details: read-out: pA2 (converted)

T1 sequence (P30994 whole entry): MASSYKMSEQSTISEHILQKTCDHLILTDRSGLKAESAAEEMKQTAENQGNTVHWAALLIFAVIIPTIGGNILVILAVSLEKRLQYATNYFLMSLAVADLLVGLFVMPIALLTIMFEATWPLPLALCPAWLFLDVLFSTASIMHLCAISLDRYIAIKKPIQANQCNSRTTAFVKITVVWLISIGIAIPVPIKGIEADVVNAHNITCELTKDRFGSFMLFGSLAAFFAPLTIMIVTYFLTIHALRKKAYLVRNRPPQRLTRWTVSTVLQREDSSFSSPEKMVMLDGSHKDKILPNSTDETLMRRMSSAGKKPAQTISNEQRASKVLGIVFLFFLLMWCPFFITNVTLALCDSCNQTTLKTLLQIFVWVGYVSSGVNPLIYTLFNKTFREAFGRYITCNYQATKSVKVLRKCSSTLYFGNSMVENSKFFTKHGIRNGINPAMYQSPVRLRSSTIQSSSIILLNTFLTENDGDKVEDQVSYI

COc1cc(CC(C)N)c(O)cc1C (centres undefined)
Kb [1]: 75.9 nM | Kb [2]: 36.3 nM

COc1ccc(OCc2ccccc2)c(CCN(C)C)c1
Kb [1]: 302 nM | Kb [2]: 3630 nM

COc1ccc(O)c(CCN(C)C)c1
Kb [1]: 302 nM | Kb [2]: 145 nM

COc1ccc(CC(C)N)cc1O (centres undefined)
Kb [1]: 3550 nM | Kb [2]: 135 nM

COc1ccc(O)c(CCN)c1
Kb [1]: 141 nM | Kb [2]: 79.4 nM

COc1ccc(O)c(CC(C)N)c1 (centres undefined)
Kb [1]: 148 nM | Kb [2]: 100 nM

COc1ccc(CC(C)N)c(O)c1 (centres undefined)
Kb [1]: 2510 nM

COc1ccc(O)c(CC(C)N(C)C)c1 (centres undefined)
Kb [1]: 316 nM | Kb [2]: 166 nM

COc1cc(C)c(O)cc1CC(C)N (centres undefined)
Kb [1]: 75.9 nM | Activity (Rattus norvegicus [3]): 0% | Activity (Rattus norvegicus [4]): 0% | Kb [2]: 12.3 nM | Activity (Rattus norvegicus [5]): 0%

NCCc1ccccc1O
pA2 [6]: 5.52

COc1cc(CC(C)N)ccc1O (stereo not drawn) [3-O-METHYL-ALPHA-METHYLDOPAMINE]
Kb [1]: 3550 nM | Kb [2]: 6460 nM

NCCc1ccc(O)cc1 [TYRAMINE]
Kb [7]: 7940 nM
